Key:
[1] = target: T1, Cyclin-dependent kinase 2/cyclin E (Homo sapiens, UniProt P24941); assay: Compound was evaluated for inhibition of Cyclin-dependent kinase 2-cyclin E; type: protein-complex assay
Outline: (§1)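 CDK2/his-cyclin E in 50 mM Tris-HCl pH 7.6, 10 mM MgCl2, 10% DMSO, 1 mM DTT, 50 µM ATP, 0.05 µCi [γ-32P]ATP, 6 µM GST-Rb. Incubated at room temperature, stopped with cold PBS containing 100 mM EDTA, 10 mM ATP, BSA and NP40. 32P incorporation into Rb measured; IC50 by fit of v/vo to [I] with slope factor.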

[2] = target: T2, Cyclin-dependent kinase 4/cyclin D1 (Homo sapiens, UniProt P11802); assay: Compound was evaluated for 50% inhibition of Cyclin-dependent kinase 4-cyclin D1; type: protein-complex assay
Outline: (§2)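 CDK4/cyclin D1 from extracts of co-expressing cells; 50 mM Tris-HCl pH 7.6, 10 mM MgCl2, 10% DMSO, 1 mM DTT, 50 µM ATP with [γ-32P]ATP, 6 µg GST-Rb (Rb aa 378-928). Started with 4 units enzyme, 15 min at room temperature, stopped with EDTA/ATP buffer. Labeled GST-Rb captured on GSH-Sepharose and counted by scintillation. IC50 from fit of v/vo versus [I] with slope term.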

[3] = system: AG1523; assay: Toxicity tested against normal human fibroblast cell line (AG1523); type: functional, cell-based
Outline: (§3)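 Sulforhodamine B growth assay. HCT116 colon carcinoma or AG1523 normal fibroblasts were seeded in McCoy's 5A with 5% FBS, at a density allowing 3-5 doublings. Incubation was 5 days (HCT116) or 6 days (AG1523) at 37 °C, 5% CO2. Cells were fixed with cold TCA, stained with 0.4% SRB, and dye was dissolved in 10 mM Tris base; OD read at 570 nm.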

[4] = system: HCT-116; assay: Toxicity tested against transformed human colon cancer cell line (HCT116); type: functional, cell-based; outline: as §3
[5] = system: HCT-116; assay: Effect of serum protein binding on inhibition of transformed cell line(PB HCT116) proliferation; type: functional, cell-based; conditions: Homo sapiens
Outline: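 HCT116 cells were grown as in the SRB assay, with 45 mg/mL human serum albumin plus 1 mg/mL α1-acid glycoprotein added together with graded compound. Growth was read out by MTT: 1 mg/mL solution added, 4 h at 37 °C. Formazan was solubilized in 0.04 N HCl/isopropanol and absorbance read at 570 nm against a 630 nm reference.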

[6] = target: T1, Cyclin-dependent kinase 2/cyclin E; assay: Inhibition of Cyclin-dependent kinase 2-cyclin E; type: protein-complex assay; outline: as §1
[7] = target: T2, Cyclin-dependent kinase 4/cyclin D1; assay: Inhibition of Cyclin-dependent kinase 4-cyclin D1; type: protein-complex assay; outline: as §2

T2 sequence (P11802 whole entry, the tested form may be a part): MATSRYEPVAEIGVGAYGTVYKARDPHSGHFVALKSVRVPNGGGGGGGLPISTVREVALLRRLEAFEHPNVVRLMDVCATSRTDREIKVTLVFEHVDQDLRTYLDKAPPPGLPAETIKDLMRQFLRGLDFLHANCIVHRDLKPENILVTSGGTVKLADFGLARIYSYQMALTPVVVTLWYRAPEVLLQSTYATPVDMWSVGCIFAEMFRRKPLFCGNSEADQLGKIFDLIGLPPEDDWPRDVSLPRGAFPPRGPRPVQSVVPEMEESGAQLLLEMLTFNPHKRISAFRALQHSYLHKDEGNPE
T2 sequence (P24385 whole entry, further chain, the tested form may be a part): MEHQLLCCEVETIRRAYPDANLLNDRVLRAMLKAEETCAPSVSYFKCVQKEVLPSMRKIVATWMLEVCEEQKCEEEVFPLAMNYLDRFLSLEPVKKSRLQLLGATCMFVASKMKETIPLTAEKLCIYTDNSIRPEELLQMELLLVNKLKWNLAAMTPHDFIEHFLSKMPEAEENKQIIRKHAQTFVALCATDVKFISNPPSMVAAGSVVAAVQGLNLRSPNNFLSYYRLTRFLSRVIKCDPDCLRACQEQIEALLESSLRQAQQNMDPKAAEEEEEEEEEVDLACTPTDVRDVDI

IC50 [1] [nM]	IC50 [2] [nM]	IC50 [5] [nM]	IC50 [6] [nM]	IC50 [7] [nM]	Compound	IC50 [3] [nM]	IC50 [4] [nM]
44	900	–	–	–	COc1ccc(-c2[nH]nc3c2C(=O)c2c(NC(=O)CN(C)C)cccc2-3)cc1	–	–
–	> 361000	–	–	–	COc1ccc(-c2[nH]nc3c2C(=O)c2cccnc2-3)cc1	–	–
8400	23000	–	–	–	COc1ccc(-c2[nH]nc3c2C(=O)c2c(N)cccc2-3)cc1	–	–
180	> 1100	–	–	–	COc1ccc(CNC(=O)Nc2cccc3c2C(=O)c2c(-c4ccc(OC)cc4)n[nH]c2-3)cc1	–	–
22	12	–	–	–	COc1ccc(-c2[nH]nc3c2C(=O)c2c(NC(=O)NN4CCCCC4)cccc2-3)cc1	–	–
–	21500	–	–	–	COc1ccc(-c2[nH]nc3c2C(=O)c2cc(O)ccc2-3)cc1	–	–
> 340000	> 340000	–	–	–	COc1ccc(-c2c3c(nn2C)-c2ccccc2C3=O)cc1	–	–
8	76	–	–	–	COc1ccc(-c2[nH]nc3c2C(=O)c2c(NC(=O)CN4CCC(C(N)=O)CC4)cccc2-3)cc1	400	–
12	9	–	–	–	COc1ccc(-c2[nH]nc3c2C(=O)c2c(NC(=O)NN4CCN(C)CC4)cccc2-3)cc1	85	15
210000	108000	–	–	–	COc1ccc(-c2[nH]nc3c2C(=O)c2cc(N)ccc2-3)cc1	–	–
8	64	> 5200	–	–	COc1ccc(-c2[nH]nc3c2C(=O)c2c(NC(=O)CN4CCN(C(N)=O)CC4)cccc2-3)cc1	> 400	47
12	20	–	–	–	COc1ccc(-c2[nH]nc3c2C(=O)c2c(NC(=O)CN4CCC(CN)CC4)cccc2-3)cc1	600	70
54	> 500	–	–	–	COc1ccc(-c2[nH]nc3c2C(=O)c2c(NC(=O)CN4CCSCC4)cccc2-3)cc1	–	–
21	195	–	–	–	COc1ccc(-c2[nH]nc3c2C(=O)c2c(NC(=O)CN4CCOCC4)cccc2-3)cc1	–	–
130	917	–	–	–	CCNCC(=O)Nc1cccc2c1C(=O)c1c-2n[nH]c1-c1ccc(OC)cc1	–	–
18	12	622	–	–	COc1ccc(-c2[nH]nc3c2C(=O)c2c(NC(=O)NN4CCOCC4)cccc2-3)cc1	950	20
–	–	1240	5	21	COc1ccc(-c2[nH]nc3c2C(=O)c2c(NC(=O)NN(C)C)cccc2-3)cc1	385	28
33	113	–	–	–	COc1ccc(-c2[nH]nc3c2C(=O)c2c(NC(=O)CN4CCNCC4)cccc2-3)cc1	–	–

IC50 [1] [nM]	IC50 [2] [nM]	IC50 [5] [nM]	IC50 [6] [nM]	IC50 [7] [nM]	Compound	IC50 [3] [nM]	IC50 [4] [nM]
> 1300	> 1300	–	–	–	CCN(CC)C(=O)Nc1cccc2c1C(=O)c1c(-c3ccc(OC)cc3)n[nH]c1-2	–	–
11	82	–	–	–	COc1ccc(-c2[nH]nc3c2C(=O)c2c(NC(=O)CN4CCC(CO)CC4)cccc2-3)cc1	–	–
32	877	–	–	–	COc1ccc(-c2[nH]nc3c2C(=O)c2c(NC(=O)Nc4ccccc4)cccc2-3)cc1	–	–
95	307	–	–	–	COc1ccc(-c2[nH]nc3c2C(=O)c2c(NC(=O)NCc4ccccc4)cccc2-3)cc1	–	–
> 280000	> 200000	–	–	–	COc1ccc(-c2c3c(nn2-c2ccccc2)-c2ccccc2C3=O)cc1	–	–
> 2300	> 2300	–	–	–	COc1ccc(-c2[nH]nc3c2C(=O)c2c(NC(=O)N(C)Cc4ccccc4)cccc2-3)cc1	–	–
> 720	> 1400	–	–	–	COc1ccc(-c2[nH]nc3c2C(=O)c2c(NC(=O)CN)cccc2-3)cc1	–	–
12	125	–	–	–	COc1ccc(-c2[nH]nc3c2C(=O)c2c(NC(=O)CN4CCN(C)CC4)cccc2-3)cc1	–	–
15	12	–	–	–	COc1ccc(-c2[nH]nc3c2C(=O)c2c(NC(=O)NN4CCCC4)cccc2-3)cc1	–	–
–	55500	–	–	–	COc1ccc(-c2[nH]nc3c2C(=O)c2cc(Cl)c(Cl)cc2-3)cc1	–	–
185	> 1000	–	–	–	COc1ccc(-c2[nH]nc3c2C(=O)c2c(NC(=O)CN4CCCCC4)cccc2-3)cc1	–	–
5200	20000	–	–	–	COc1ccc(-c2[nH]nc3c2C(=O)c2c(O)cccc2-3)cc1	–	–
4700	34500	–	–	–	COc1ccc(-c2[nH]nc3c2C(=O)c2ccncc2-3)cc1	–	–
84	780	–	–	–	CCCCNC(=O)Nc1cccc2c1C(=O)c1c(-c3ccc(OC)cc3)n[nH]c1-2	–	–
7	26	–	–	–	COc1ccc(-c2[nH]nc3c2C(=O)c2c(NC(=O)CN4CCN(C(=N)N)CC4)cccc2-3)cc1	–	> 900
29	1150	> 58000	–	–	COc1ccc(-c2[nH]nc3c2C(=O)c2c(NC(=O)NCc4ccncc4)cccc2-3)cc1	> 24000	378
7	66	3200	–	–	COc1ccc(-c2[nH]nc3c2C(=O)c2c(NC(N)=O)cccc2-3)cc1	413	57

— ChEMBL document CHEMBL1135596, “Synthesis and evaluation of indenopyrazoles as cyclin-dependent kinase inhibitors. 2. Probing the indeno ring substituent pattern” (J Med Chem, 2002)
